Measurements reported in paper PMC3115441 (Chemical biology & drug design, 2011).
Entries after “also recorded” stand apart in the source; their conditions may differ. Read-outs that look alike come from different tables or passages of the source.

Legend:
[1] = test system: PCP site of the NMDA receptor complex; experiment: [3H]; assay type: binding, rat
Procedure, shortened: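 Washed rat forebrain homogenate (30 ug/mL protein) in 10 mM HEPES, pH 7.4, with 1 nM (+)-[3H]MK-801, 100 uM glutamate, 30 uM glycine and varied competitor concentrations. Nonspecific binding was set with 30 uM (+)-MK-801. Incubation ran 2 h at room temperature, then vacuum filtration onto GF/B filters, three buffer washes and scintillation counting.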

[2] = molecular target: Dopamine 1 (D1) (Homo sapiens, UniProt P21728); experiment: NIMH-PDSP radioligand binding, D1
Chain of Dopamine 1 (D1) (P21728 whole entry): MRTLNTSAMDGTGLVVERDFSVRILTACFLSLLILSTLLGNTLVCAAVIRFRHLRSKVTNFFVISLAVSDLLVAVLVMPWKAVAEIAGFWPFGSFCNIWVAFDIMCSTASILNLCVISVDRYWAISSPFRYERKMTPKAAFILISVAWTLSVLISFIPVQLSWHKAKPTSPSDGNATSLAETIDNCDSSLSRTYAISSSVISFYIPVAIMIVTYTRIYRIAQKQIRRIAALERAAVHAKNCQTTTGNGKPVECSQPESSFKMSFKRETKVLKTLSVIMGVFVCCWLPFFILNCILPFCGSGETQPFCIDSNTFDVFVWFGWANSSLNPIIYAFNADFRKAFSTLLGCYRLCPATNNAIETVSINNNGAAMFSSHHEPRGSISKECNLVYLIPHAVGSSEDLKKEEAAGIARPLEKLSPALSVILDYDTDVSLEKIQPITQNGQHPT

[3] = test system: Metrazol-induced clonic seizures; experiment: Subcutaneous Metrazol seizure threshold test; assay type: in vivo, mice; details: for scMET (30) N/F, animals active over tested: 30 mg/kg; for scMET (100) N/F, animals active over tested: 100 mg/kg; for scMET (300) N/F, animals active over tested: 300 mg/kg
[4] = test system: MES-induced seizures; experiment: Maximal electroshock; assay type: in vivo, mice; details: for MES (30) N/F, animals active over tested: 30 mg/kg i.p.; for MES (100) N/F, animals active over tested: 100 mg/kg i.p.; for MES (300) N/F, animals active over tested: 300 mg/kg i.p.; for MES neuroprotective activity (in words): mouse, in vivo
Procedure, shortened: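 Mice received test compound i.p. at 30, 100 or 300 mg/kg in 0.01 ml/g and were tested at various intervals after dosing. Corneal electrodes primed with 0.5% tetracaine HCl electrolyte delivered 60 Hz alternating current, 50 mA, for 0.2 s. An animal counted as protected when the hindlimb tonic extensor component was abolished. Results are scored as animals protected over tested.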

[5] = molecular target: μ- opioid receptors (MOR) (Homo sapiens, UniProt P35372); experiment: NIMH-PDSP radioligand binding, MOR
Chain of μ- opioid receptors (MOR) (P35372 whole entry): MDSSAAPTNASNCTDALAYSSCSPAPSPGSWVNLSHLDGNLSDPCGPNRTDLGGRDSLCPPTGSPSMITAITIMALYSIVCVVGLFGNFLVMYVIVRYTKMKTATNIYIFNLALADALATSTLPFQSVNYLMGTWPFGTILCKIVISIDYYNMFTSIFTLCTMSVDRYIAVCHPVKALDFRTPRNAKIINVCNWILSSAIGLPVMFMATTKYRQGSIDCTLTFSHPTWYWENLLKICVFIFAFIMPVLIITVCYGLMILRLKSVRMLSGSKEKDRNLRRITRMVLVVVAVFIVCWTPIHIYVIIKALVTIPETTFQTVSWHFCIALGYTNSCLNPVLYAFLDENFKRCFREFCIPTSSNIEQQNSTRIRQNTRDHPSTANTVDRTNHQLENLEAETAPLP

[6] = molecular target: Dopamine Transporter (DAT) (Homo sapiens, UniProt Q01959); experiment: NIMH-PDSP radioligand binding, DAT
Chain of Dopamine Transporter (DAT) (Q01959 whole entry): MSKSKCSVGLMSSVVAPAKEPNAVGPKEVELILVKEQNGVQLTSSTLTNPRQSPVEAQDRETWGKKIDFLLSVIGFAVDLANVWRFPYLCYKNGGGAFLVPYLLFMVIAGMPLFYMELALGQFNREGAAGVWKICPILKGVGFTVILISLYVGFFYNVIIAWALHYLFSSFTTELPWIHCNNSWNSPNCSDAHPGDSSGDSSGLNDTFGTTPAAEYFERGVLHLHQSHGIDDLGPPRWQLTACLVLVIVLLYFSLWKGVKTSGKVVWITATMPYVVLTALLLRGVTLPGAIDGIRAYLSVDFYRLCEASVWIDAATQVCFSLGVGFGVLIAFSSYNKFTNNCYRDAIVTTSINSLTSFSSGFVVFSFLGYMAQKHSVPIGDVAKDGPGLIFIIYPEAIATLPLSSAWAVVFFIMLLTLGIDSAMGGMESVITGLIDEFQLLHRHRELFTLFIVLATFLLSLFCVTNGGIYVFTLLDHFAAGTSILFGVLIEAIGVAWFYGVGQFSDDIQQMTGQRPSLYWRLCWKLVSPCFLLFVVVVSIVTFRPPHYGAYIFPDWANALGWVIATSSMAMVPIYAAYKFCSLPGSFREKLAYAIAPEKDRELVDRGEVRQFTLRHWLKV

[7] = molecular target: κ- opioid receptors (KOR) (Rattus norvegicus, UniProt P34975); experiment: NIMH-PDSP radioligand binding, KOR
Chain of κ- opioid receptors (KOR) (P34975 whole entry): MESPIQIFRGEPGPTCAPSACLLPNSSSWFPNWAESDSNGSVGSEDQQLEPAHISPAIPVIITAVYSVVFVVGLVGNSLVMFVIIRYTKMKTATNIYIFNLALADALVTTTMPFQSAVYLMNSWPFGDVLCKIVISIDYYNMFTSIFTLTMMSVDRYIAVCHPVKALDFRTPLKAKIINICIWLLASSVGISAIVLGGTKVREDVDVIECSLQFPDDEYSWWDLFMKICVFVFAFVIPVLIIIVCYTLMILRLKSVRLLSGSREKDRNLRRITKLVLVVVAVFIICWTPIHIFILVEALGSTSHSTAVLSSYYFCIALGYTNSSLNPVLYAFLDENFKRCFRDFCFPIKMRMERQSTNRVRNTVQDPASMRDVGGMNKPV

[8] = molecular target: Norepinephrine Transporter (NET) (Homo sapiens, UniProt P23975); experiment: NIMH-PDSP radioligand binding, NET
Chain of Norepinephrine Transporter (NET) (P23975 whole entry): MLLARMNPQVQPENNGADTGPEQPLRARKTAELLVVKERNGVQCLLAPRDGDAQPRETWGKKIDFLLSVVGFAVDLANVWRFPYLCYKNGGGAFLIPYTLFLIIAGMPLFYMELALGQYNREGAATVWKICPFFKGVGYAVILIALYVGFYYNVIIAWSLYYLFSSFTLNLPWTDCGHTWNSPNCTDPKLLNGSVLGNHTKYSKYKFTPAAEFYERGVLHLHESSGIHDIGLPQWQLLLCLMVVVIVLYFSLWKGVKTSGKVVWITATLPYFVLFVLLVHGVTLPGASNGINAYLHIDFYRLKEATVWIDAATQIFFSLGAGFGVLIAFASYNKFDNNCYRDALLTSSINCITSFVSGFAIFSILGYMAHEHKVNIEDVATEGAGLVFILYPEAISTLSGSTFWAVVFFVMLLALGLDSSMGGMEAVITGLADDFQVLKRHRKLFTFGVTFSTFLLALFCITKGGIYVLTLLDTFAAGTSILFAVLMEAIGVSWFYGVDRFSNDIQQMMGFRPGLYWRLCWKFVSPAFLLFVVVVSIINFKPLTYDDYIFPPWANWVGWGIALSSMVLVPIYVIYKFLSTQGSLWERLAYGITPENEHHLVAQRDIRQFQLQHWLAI

[9] = molecular target: Dopamine 2 (D2) (Homo sapiens, UniProt P14416); experiment: NIMH-PDSP radioligand binding, D2
Chain of Dopamine 2 (D2) (P14416 whole entry): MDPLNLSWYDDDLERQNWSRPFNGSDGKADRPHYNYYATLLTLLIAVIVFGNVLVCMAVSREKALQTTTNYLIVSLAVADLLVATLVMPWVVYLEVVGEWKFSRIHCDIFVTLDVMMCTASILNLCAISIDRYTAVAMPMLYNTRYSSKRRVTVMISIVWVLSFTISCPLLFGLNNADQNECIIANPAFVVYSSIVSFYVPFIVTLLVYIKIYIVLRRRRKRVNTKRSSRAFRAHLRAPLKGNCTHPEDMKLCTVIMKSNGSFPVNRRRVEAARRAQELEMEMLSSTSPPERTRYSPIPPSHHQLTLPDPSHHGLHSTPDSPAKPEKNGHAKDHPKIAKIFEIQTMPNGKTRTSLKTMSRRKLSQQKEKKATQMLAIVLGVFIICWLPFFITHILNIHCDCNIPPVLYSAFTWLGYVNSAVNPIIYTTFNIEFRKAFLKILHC

[10] = molecular target: Serotonin Transporter (SERT) (Homo sapiens, UniProt P31645); experiment: NIMH-PDSP radioligand binding, SERT
Chain of Serotonin Transporter (SERT) (P31645 whole entry): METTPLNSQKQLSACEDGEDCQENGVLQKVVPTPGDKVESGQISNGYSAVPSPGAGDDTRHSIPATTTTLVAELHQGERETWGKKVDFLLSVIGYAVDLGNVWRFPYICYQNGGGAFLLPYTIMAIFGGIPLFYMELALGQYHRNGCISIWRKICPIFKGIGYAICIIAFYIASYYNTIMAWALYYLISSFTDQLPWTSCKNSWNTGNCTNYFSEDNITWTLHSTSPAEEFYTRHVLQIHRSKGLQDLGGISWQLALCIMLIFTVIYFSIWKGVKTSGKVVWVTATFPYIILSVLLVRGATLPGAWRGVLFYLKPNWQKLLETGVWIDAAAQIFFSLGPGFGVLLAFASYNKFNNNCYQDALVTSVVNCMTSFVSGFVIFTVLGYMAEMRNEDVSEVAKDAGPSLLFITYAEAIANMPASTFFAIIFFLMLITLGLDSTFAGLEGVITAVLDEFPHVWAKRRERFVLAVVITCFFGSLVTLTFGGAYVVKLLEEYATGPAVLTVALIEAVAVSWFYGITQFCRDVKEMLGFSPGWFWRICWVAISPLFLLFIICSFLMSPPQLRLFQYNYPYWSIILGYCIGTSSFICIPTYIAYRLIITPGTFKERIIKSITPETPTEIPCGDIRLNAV

[11] = test system: rats; experiment: Acute toxicity, minimal motor impairment in rats; assay type: in vivo; details: 30 mg/kg
[12] = test system: MES-induced seizures; experiment: Anticonvulsant protection test in rats; assay type: in vivo; details: 30 mg/kg
Procedure, shortened: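 Rats were dosed orally at 30 mg/kg in 0.04 ml/10 g. Corneal electrodes primed with 0.5% tetracaine HCl electrolyte delivered 60 Hz alternating current, 150 mA, for 0.2 s. Protection meant abolition of the hindlimb tonic extensor component of the seizure.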

[13] = molecular target: T1, Sigma2 (Rattus norvegicus, UniProt Q5U3Y7); experiment: NIMH-PDSP radioligand binding, Sigma-2
T1 sequence (Q5U3Y7 1-176): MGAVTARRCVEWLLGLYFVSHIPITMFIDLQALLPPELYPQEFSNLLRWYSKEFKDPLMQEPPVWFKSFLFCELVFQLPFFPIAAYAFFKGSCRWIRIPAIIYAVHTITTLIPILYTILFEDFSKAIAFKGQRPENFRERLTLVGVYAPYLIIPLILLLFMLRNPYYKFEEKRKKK

[14] = molecular target: Serotonin 2A (5-HT2A) (Homo sapiens, UniProt P28223); experiment: NIMH-PDSP radioligand binding, 5-HT2A
Chain of Serotonin 2A (5-HT2A) (P28223 whole entry): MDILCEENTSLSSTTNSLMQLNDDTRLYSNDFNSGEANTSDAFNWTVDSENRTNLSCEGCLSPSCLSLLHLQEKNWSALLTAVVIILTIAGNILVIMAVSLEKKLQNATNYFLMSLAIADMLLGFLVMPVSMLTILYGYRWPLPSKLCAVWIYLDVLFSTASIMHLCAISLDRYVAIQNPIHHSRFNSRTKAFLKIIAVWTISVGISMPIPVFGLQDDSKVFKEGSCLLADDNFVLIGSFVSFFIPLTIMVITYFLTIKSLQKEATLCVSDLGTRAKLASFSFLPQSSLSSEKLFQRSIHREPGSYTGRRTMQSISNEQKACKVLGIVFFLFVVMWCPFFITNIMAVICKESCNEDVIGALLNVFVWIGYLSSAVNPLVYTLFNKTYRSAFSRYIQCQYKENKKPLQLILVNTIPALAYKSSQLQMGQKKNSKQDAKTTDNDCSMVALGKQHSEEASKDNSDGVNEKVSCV

[15] = test system: mice; experiment: Acute toxicity, minimal motor impairment; assay type: in vivo; details: for TOX (30) N/F, animals toxic over tested / TOX (65) N/F, animals toxic over tested / TOX (100) N/F, animals toxic over tested / TOX (300) N/F, animals toxic over tested: rotorod; for TOX (30) N/F, animals toxic over tested: 30 mg/kg
[16] = test system: 6HZ; experiment: 6HZ test; assay type: in vivo; details: 50 mg/kg
[17] = molecular target: Sigma1 (Rattus norvegicus, UniProt Q9R0C9); experiment: NIMH-PDSP radioligand binding, Sigma-1
Chain of Sigma1 (Q9R0C9 whole entry): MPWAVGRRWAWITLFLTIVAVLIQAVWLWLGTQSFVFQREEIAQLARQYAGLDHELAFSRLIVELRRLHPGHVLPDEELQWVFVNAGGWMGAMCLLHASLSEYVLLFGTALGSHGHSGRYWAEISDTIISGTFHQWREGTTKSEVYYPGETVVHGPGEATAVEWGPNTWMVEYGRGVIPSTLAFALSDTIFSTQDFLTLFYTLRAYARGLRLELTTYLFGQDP

[18] = test system: PCP site of the NMDA receptor complex; details: ref [39], [40]; cited from earlier work
[19] = test system: MES-induced seizures; details: literature statement, no reference given; cited from earlier work

Structure (SMILES)	affinity for NMDA (in words) [1]	Ki [2] [µM]	scMET (30) N/F, animals active over tested ([3]; 0.5 h)	scMET (30) N/F, animals active over tested ([3]; 4.0 h)	scMET (100) N/F, animals active over tested ([3]; 0.5 h)	scMET (100) N/F, animals active over tested ([3]; 4.0 h)	MES (30) N/F, animals active over tested ([4]; 0.5 h)	MES (30) N/F, animals active over tested ([4]; 4.0 h)	MES (100) N/F, animals active over tested ([4]; 0.5 h)	MES (100) N/F, animals active over tested ([4]; 4.0 h)	MES neuroprotective activity (in words) [4]	Ki [5] [µM]	Ki [6] [nM]	TOX comments ([15]; 100 mg/kg, 0.5 h)	TOX comments ([15]; 300 mg/kg, 0.5 h)	TOX (30) N/F, animals toxic over tested ([15]; 0.5 h)	TOX (30) N/F, animals toxic over tested ([15]; 4.0 h)	TOX (100) N/F, animals toxic over tested ([15]; 100 mg/kg, 0.5 h)	TOX (100) N/F, animals toxic over tested ([15]; 100 mg/kg, 4.0 h)	TOX (300) N/F, animals toxic over tested ([15]; 300 mg/kg, 0.5 h)	also measured
Fc1ccc(C2(NCCN3CCOCC3)CC3CCC2C3)cc1 (stereo not drawn) [Compound 5d, 2-(4-Fluorophenyl)-N-(2-morpholinoethyl)bicyclo [2.2.1]heptan-2-amine]	did not exhibit significant affinity	> 10	0/1 0/1	0/1 0/1	0/1 0/1	0/1 0/1	0/1 0/1	0/1 0/1	2/3	0/3	displayed MES neuroprotective activity	> 10	6480	Clonic seizures	Loss of righting reflex; also recorded: Death	0/4	0/2	1/8	0/4	4/4 /	MES (300) N/F, animals active over tested ([4]; 0.5 h): 1/1; MES (300) N/F, animals active over tested ([4]; 4.0 h): 0/0; Ki [7]: > 10 µM; Ki [8]: > 10 µM; Ki [9]: > 10 µM; Ki [10]: > 10 µM; toxicity in rats (in words) [11]: did not display any protection or toxicity; protection in rats (in words) [12]: did not display any protection; Ki [13]: > 10 µM; Ki [14]: > 10 µM; TOX comments ([15]; 65 mg/kg, 0.25 h): Clonic seizures; TOX (65) N/F, animals toxic over tested ([15]; 65 mg/kg, 0.5 h): 0/4 0/4; TOX (65) N/F, animals toxic over tested ([15]; 65 mg/kg, 4.0 h): 0/4 0/4; 6HZ (50), animals active over tested ([16]; 0.5 h): 1/4 1/4; 6HZ (50), animals active over tested ([16]; 4.0 h): 1/4 1/4; Ki [17]: > 10 µM
COc1ccc2c(c1)[C@]13CCCC[C@@H]1[C@H](C2)N(C)CC3 [DXM, dextromethorphan]																					activity / affinity at NMDA (in words) [18]: low activity at NMDA; neuroprotective activity in the MES test (in words) [19]: neuroprotective activity in the MES test
Fc1ccc(C2(NCCN3CCCCC3)CC3CCC2C3)cc1 (stereo not drawn) [Compound 5b]	did not exhibit significant affinity		0/1 0/1	0/1 0/1	0/1 0/1	0/1 0/1	0/1 0/1	0/1 0/1	2/3	0/3	displayed MES neuroprotective activity			Clonic seizures	Death	0/4	0/2	3/8	0/4	4/4 /	Ki ([2]; read-out: D1 binding affinity, Human Cloned, hot ligand SCH23390): > 10 µM; Ki ([5]; read-out: MOR binding affinity, Human Cloned, hot ligand DAMGO): > 10 µM; Ki ([6]; read-out: DAT binding affinity, Human Cloned, hot ligand WIN35428): 1230 nM; Ki ([7]; read-out: KOR binding affinity, Rat Cloned, hot ligand U69593): 3.55 µM; Ki ([8]; read-out: NET binding affinity, Human Cloned, hot ligand Nisoxetine): > 10 µM; Ki ([9]; read-out: D2 binding affinity, Human Cloned, hot ligand N-Methylspiperone): > 10 µM; Ki ([10]; read-out: SERT binding affinity, Human Cloned, hot ligand Citalopram): > 10 µM; toxicity in rats (in words) [11]: did not display any protection or toxicity; protection in rats (in words) [12]: did not display any protection; Ki ([13]; read-out: Sigma 2 binding affinity, Rat C12, hot ligand DTG): > 10 µM; Ki ([14]; read-out: 5HT2A binding affinity, Human Cloned, hot ligand Ketanserin): 8.82 µM; TOX comments ([15]; 50 mg/kg, 0.25 h): Clonic seizures; TOX (65) N/F, animals toxic over tested ([15]; 65 mg/kg, 0.5 h): 2/4; 6HZ (50), animals active over tested ([16]; 0.5 h): 0/4; Ki ([17]; read-out: Sigma 1 binding affinity, Rat Brain, hot ligand Pentazocine(+)): > 10 µM
CN1CC[C@@]23CCCC[C@@H]2[C@@H]1Cc1ccc(O)cc13 [DX, dextrophan]																					activity / affinity at NMDA (in words) [18]: μM affinity
c1ccc(C2(NCCN3CCOCC3)CC3CCC2C3)cc1 (stereo not drawn) [Compound 5c, N-(2-morpholinoethyl)-2-phenylbicyclo [2.2.1] heptan-2-amine]	did not exhibit significant affinity	> 10	0/1 0/1	0/1 0/1	0/1 0/1	0/1 0/1	0/1 0/1	0/1 0/1	2/3	0/3	displayed MES neuroprotective activity	> 10	2570	Clonic seizures	Death following clonic seizure; also recorded: Clonic seizures	0/4	0/2	6/8	0/4	4/4	scMET (300) N/F, animals active over tested ([3]; 0.5 h): 0/1; scMET (300) N/F, animals active over tested ([3]; 4.0 h): 0/0; Ki [7]: 0.988 µM; Ki [8]: > 10 µM; Ki [9]: > 10 µM; Ki [10]: > 10 µM; Ki [13]: > 10 µM; Ki [14]: > 10 µM; TOX comments ([15]; 300 mg/kg, 4 h): Death; TOX (300) N/F, animals toxic over tested ([15]; 300 mg/kg, 4.0 h): 1/1; Ki [17]: > 10 µM
